MC4R barr agon – MC4R agonists recruiting beta-arrestin, primary screen, cell-based, luminescence, agonist arm of biased-ligand search; Melanocortin receptor 4 (Homo sapiens), P32245; U2OS MC4R beta-arrestin complementation; percent of melanotan II response, DMSO zero; activation, % at 8.9 µM; 0.98% of 360,000 active; AID 540308, 2011;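 active means activation above a per-plate cutoff, the mean activation of sample wells on that plate plus 3 SD, cut at about 8% in these data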
Hep lipid drop – inhibitors of hepatocyte lipid droplet formation, primary screen, imaging, high-throughput imaging, BODIPY stain; AID 1656, 2009; 0.4% of 240,000 active; inhibition, % at 6.5 µM; AML12 mouse hepatocytes, oleate lipid droplets;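 active means lipid droplet intensity inhibited by at least 50%, with more than 500 cells counted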
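Assay system: AML12 mouse liver cells | Compound dosing: One dose, 6.5 µM compound | Read-out basis: Droplet intensity reduction, % inhibition | Measured by: Fluorescence imaging, 20x objective, two fields per well | Schedule: Overnight treatment with compound plus oleate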
NTR1 ag – agonists of human NTR1, primary screen, imaging, U2OS cells, beta-arrestin-GFP, high content | 0.17% of 330,000 active | NTR1-U2OS beta-arrestin-GFP spot imaging, agonist mode | activation, % at 20 µM;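 active means activation at or above 40% of the spot to cytoplasm intensity ratio, with at least 20 cells analyzed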;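 further: 0% = DMSO without peptide and 100% = 100 nM NTR1 peptide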
MC4R antagonist – MC4R antagonists of cAMP signaling, primary screen, cell-based, TR-FRET, antagonist arm of biased-ligand search; 0.48% of 360,000 active; AID 540295, 2011; MC4R-expressing cells, MTII-stimulated cAMP, LANCE TR-FRET; inhibition, % at 6.5 µM; Melanocortin receptor 4 (Homo sapiens), P32245;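 active means inhibition above its plate's cutoff, the mean of tested wells on that plate plus 3 SD, cut at about 29% in these data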;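 further: 0% = Melanotan II alone and 100% = Melanotan II plus saturating MCL0020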
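System: U2OS cells stably expressing human melanocortin 4 receptor (MC4R). Reagent: Melanotan II challenge after compound preincubation. Doses: 6.5 µM. Times: 30-min compound, 1-h challenge, 1-h detection, room temperature. Measured by: TR-FRET with Eu-cAMP and labeled anti-cAMP, 671 nm. Replicates: singlicate.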
m5-HT2A agonist – mouse Htr2a agonists via beta-arrestin recruitment, primary screen, cell-based, luminescence. activation, % at 7.6 µM. 5-hydroxytryptamine receptor 2A (Mus musculus), P35363. AID 624169, 2012. CHO-K1 mHTR2A beta-arrestin complementation; percent of 30 µM serotonin response. 0.66% of 360,000 active;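 active means activation above a run cutoff, the mean activation of all tested compounds plus 3 SD, cut at about 14% in these data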;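 further: 0% = plate median of compound wells and 100% = 30 µM serotonin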
PREPL inhibitor – PREPL enzyme inhibitors, primary screen, biochemical, fluorescence polarization | 0.68% of 320,000 active | Prolyl endopeptidase-like (Homo sapiens), Q4J6C6 | AID 2751, 2010 | inhibition, % at 5.96 µM | recombinant PREPL, fluorescence polarization activity-based probe; in the data active means inhibition above about 43%;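 further: 0% = enzyme with DMSO and 100% = wells lacking enzyme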
Target sequence (Q4J6C6 whole entry, looked up): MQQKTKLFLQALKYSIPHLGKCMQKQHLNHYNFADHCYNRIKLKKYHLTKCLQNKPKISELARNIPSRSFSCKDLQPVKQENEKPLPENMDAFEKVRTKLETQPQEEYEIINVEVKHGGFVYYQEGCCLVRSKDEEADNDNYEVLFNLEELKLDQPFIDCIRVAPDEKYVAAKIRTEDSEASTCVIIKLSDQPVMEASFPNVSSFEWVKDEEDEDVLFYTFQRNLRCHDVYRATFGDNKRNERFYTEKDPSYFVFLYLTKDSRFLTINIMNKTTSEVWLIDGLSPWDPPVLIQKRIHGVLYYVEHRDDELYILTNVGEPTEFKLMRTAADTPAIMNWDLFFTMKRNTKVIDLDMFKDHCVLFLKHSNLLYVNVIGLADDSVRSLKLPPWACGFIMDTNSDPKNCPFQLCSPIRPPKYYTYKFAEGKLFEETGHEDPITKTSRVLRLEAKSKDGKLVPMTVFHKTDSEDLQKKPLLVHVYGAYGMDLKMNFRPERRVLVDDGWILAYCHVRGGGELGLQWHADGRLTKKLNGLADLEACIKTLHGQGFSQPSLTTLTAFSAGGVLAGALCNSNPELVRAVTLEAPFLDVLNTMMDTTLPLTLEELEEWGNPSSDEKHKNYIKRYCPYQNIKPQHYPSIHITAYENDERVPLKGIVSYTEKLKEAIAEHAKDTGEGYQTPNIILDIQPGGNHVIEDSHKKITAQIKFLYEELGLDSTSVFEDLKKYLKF
MC4R barr conf – MC4R beta-arrestin agonists, retest, confirmation, cell-based, luminescence, U2OS; shares compounds with MC4R barr agon; U2OS MC4R beta-arrestin recruitment; scaled DMSO 0%, Melanotan II 100%; activation, % at 8.9 µM; 31% of 2,400 active; AID 602192, 2012;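 active means mean activation across replicates above the hit cutoff set in the earlier primary screen, cut at about 8% in these data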
MOR-DOR barr ag – agonists of MOR-DOR heterodimerization, counter-screen for MC4R biased agonist project, cell-based, luminescence; shares compounds with MC4R barr agon; U2OS PathHunter beta-arrestin, beta-gal luminescence; percent of deltorphin B response, DMSO zero; activation, % at 9.2 µM; 5.8% of 2,400 active; AID 602194, 2012;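 active means mean activation across replicates exceeds the hit threshold derived in the earlier primary screen, cut at about 18% in these data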;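 further: 100% = deltorphin B at 0.9 µM final and 0% = DMSO alone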
Active calls of the source: *; / = no result shown. This is a sample that favours compounds with a hit; in the whole collection about 2.7% have one here.

SMILES	MC4R barr agon	Hep lipid drop	NTR1 ag	MC4R antagonist	m5-HT2A agonist	PREPL inhibitor	MC4R barr conf	MOR-DOR barr ag
COc1ccc(-c2ccc3oc(-c4ccc(OC)cc4)c(C#CCCO)c3c2)cc1	10.6*	/	20.3	-1.0	-6.1	17.4	2.3	2.6
CCC(C)Sc1nc2c(cnn2-c2ccccc2)c(=O)[nH]1 (stereo unspecified)	10.8*	-0.2	6.7	6.6	-2.8	19.2	2.7	2.2
O=C(CCN1C(=O)/C(=C/c2ccccc2F)SC1=S)N[C@@H](CO)Cc1ccccc1	11.5*	23.7	11.0	6.5	0.7	8.5	-3.0	4.8
COc1ccc2c(c1)c(CC(=O)Nc1nnc(C3CC3)s1)c(C)n2C(=O)c1ccc(Cl)cc1	-0.3	3.3	5.0	13.9	3.3	-10.8	/	/
CCCc1c(C(=O)Nc2ccc(N3CCOCC3)cc2)cnn1-c1ccccc1	0.8	1.6	0.2	-3.1	-1.2	20.7	/	/
COc1cccc(C(=O)Nc2ccc(NC(=O)c3ccco3)c(Cl)c2)c1	-1.0	-1.6	0.7	-5.2	1.3	5.9	/	/
COc1cc(/C=C2\CC/C(=C\c3cc(OC)c(O)c(OC)c3)C2=O)cc(OC)c1O	21.0*	2.2	5.4	-8.1	3.0	25.9	55.7*	35.5*
NC(=O)c1c(NC(=O)c2ccccc2)sc2c1CCN(Cc1ccccc1)C2	12.3*	-14.0	3.1	11.3	-2.5	-0.4	2.1	6.9
Cc1cc(/C=C2\SC(=S)NC2=O)c(C)n1-c1ccc(O)cc1	-1.8	2.5	-0.7	13.8	-2.6	6.8	/	/
CCN(C(=O)COC(=O)c1oc2ccc(OC)cc2c1C)C1CCS(=O)(=O)C1 (stereo unspecified)	-2.4	/	0.8	-3.7	0.2	/	/	/
O=C(CNC(=O)c1ccc(Cl)cc1Cl)OCC(=O)N1CCCC1	-1.5	/	1.1	22.2	5.4	4.7	/	/
COc1ccc(NC(=O)COC(=O)c2ccc3c(c2)OCO3)c(OC)c1	13.7*	/	0.6	14.0	0.7	1.6	-1.8	3.5
O=C(c1ccccc1)N1N=C(c2ccccc2)CC1c1ccccc1O (stereo unspecified)	17.3*	-12.7	10.6	7.0	4.5	-10.6	11.2*	11.2
CCc1nccn1S(=O)(=O)c1cc(OC)ccc1OC	-1.4	/	-0.2	9.2	3.2	1.7	/	/
Cc1cccc(C)c1OCc1cc(C(=O)NCC2CCCCC2)no1	11.1*	3.7	2.2	-1.5	1.6	3.6	2.7	2.5
COc1ccc(-c2nc(-c3ccc(Br)o3)no2)cc1	13.2*	/	-1.2	3.4	4.4	-4.5	-2.1	2.6
NC(N)=N/N=C/c1cccc(Cl)c1Cl	-0.4	1.7	4.8	-1.4	4.7	10.9	/	/
CCCNC(=O)N(C)C[C@H]1Oc2ncc(Br)cc2C(=O)N([C@H](C)CO)C[C@H]1C	0.2	/	/	20.2	9.4	/	/	/
CCOC(=O)C1CCCN(C(=O)C2COc3ccccc3O2)C1 (stereo unspecified)	-1.1	/	/	15.1	2.7	/	/	/
O=C(NCC1CCCO1)c1ccc(F)c2ccccc12 (stereo unspecified)	-1.7	-13.9	1.0	-0.7	-1.5	10.4	/	/
Cc1cccc(C(=O)Nc2ccc(O)c3c(=O)cc(-c4ccccc4Cl)oc23)c1	16.8*	5.9	2.1	7.5	4.0	0.9	0.4	2.9
CCOc1ccc(NC(=O)COC(=O)c2ccc3c(c2)OCO3)cc1	-0.1	/	0.1	-2.6	-0.1	3.2	/	/
COc1ccc(CN(C)C(C)C(=O)Nc2ccc(S(=O)(=O)N3CCCCC3)cc2)cc1F (stereo unspecified)	-3.7	/	6.1	-7.0	-6.8	2.0	/	/
CC1=C(C(=O)N2CCCCCC2)CC(CC(=O)NC2CCCCC2)C(=O)N1Cc1ccc(F)cc1 (stereo unspecified)	/	/	/	/	-0.2	/	/	/
Clc1ccc(Cl)c(OCCCCNCc2ccccc2)c1	10.2*	10.5	2.1	-1.5	0.2	-9.1	15.7*	11.2
SMILES	MC4R barr agon	Hep lipid drop	NTR1 ag	MC4R antagonist	m5-HT2A agonist	PREPL inhibitor	MC4R barr conf	MOR-DOR barr ag
NNc1ccc([N+](=O)[O-])c2[nH][nH]c(=O)c12	-2.5	/	/	-3.2	-0.7	/	/	/
CC(=O)Nc1cc(-c2ccc(N(C)C)cc2)cn2c(-c3ccc(F)c(Cl)c3)cnc12	70.7*	/	/	2.2	6.4	/	200.3*	10.2
Cc1ccc(C2=NN(S(=O)(=O)c3ccccc3)C(c3ccccc3O)C2)cc1 (stereo unspecified)	12.2*	8.1	/	11.1	-8.8	/	9.7*	10.7
COc1ccc(N2CC(C(=O)Nc3nnc(SCC(=O)N4CCOCC4)s3)CC2=O)cc1 (stereo unspecified)	-3.0	4.7	-0.5	-0.5	3.5	3.0	/	/
O=S(=O)(c1ccc(F)cc1)N1CCN(Cc2ccccn2)CC1	1.0	-1.5	-0.4	-2.2	3.5	1.4	/	/
O=C(N/N=C/c1ccc(F)cc1)c1cc(-c2ccccn2)nc2ccccc12	15.5*	/	9.3	0.3	5.2	/	-0.1	11.4
CC(=O)c1cccc(NC(=O)c2noc3c2CCc2ccccc2-3)c1	16.4*	5.1	6.7	9.9	5.8	8.0	9.7*	3.0
CC(NC(=O)Oc1cccc2ccccc12)c1ccccc1 (stereo unspecified)	1.2	/	/	7.8	5.6	/	/	/
CCc1nnc(NC(=O)CSc2ncnc3scc(-c4ccc(C)cc4)c23)s1	11.4*	/	6.8	12.5	1.8	-15.7	13.6*	4.0
CN(C)CCCNC(=O)c1ccc(-c2nc(-c3ccc(Cl)cc3)cs2)cc1	15.7*	/	-5.3	17.4	-6.7	-94.6	56.4*	6.3
Cc1nc(NC(=O)CSc2nc3cccnc3n2Cc2ccccc2)sc1C	26.2*	-8.2	13.9	-3.0	-2.7	-6.3	3.1	7.9
COc1ccc(CNC(=S)Nc2ccc(-c3ccccc3)cc2)cc1	12.6*	-23.8	4.4	-4.3	-3.0	-22.9	4.5	7.7
CN1C(=S)N(c2ccccc2)C(=O)/C1=C/c1cccs1	16.5*	2.1	11.9	-4.2	4.6	-0.5	7.7	1.6

Source: PubChem BioAssay
